High-throughput results as filed in PubChem.
Rows were chosen to be rich in hits. Some 3.1% of all compounds tested hit in one or more screens of this group.
OX1R antag-1 – antagonists of human orexin 1 receptor (OX1R). Orexin/Hypocretin receptor type 1 (Homo sapiens), O43613. hit rate 1.8% among 330,000. inhibition, % at 6.6 µM. AID 485270, 2010. OX1R-expressing cells, FRET antagonist read-out; in the data active = inhibition mostly above about 38%, no sharp cut-off; inactive = mostly below about 40%;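 also: 0% = agonist challenge alone and 100% = reference antagonist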
Target sequence (O43613 whole entry, looked up): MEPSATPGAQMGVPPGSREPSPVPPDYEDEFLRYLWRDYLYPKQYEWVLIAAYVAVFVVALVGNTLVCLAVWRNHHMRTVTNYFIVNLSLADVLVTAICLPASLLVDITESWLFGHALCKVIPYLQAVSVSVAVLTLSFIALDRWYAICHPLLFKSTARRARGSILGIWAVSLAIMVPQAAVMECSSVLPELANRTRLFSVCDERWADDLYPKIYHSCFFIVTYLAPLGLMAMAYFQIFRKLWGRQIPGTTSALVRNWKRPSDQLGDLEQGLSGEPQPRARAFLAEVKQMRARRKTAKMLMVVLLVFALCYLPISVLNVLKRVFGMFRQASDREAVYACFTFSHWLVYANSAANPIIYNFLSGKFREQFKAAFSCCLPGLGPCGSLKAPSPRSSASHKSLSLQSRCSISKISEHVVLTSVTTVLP
GalR3 antagonist – GalR3 antagonists in HEK293 cells, primary screen, cell-based, fluorescence readout | Galanin receptor type 3 (Homo sapiens), O60755 | HEK293 GalR3-CNG cAMP membrane potential fluorescence; galR3 body fused to GalR1 C-terminus | inhibition, % at 3 µM | hit rate 0.44% among 360,000 | AID 651719, 2012;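 active = inhibition above the screen-wide average plus 3 SD, cut at about 13% in these data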;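 also: forskolin and galanin both at EC90 stimulate the cells; cAMP rise reported by CNG channel membrane potential dye signal; 0% = forskolin plus galanin with DMSO and 100% = forskolin alone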
CHO parental Ca – ATP-evoked calcium signal inhibitors, parental CHO, primary screen, counter-screen for OX1R antagonist project, cell-based, fluorescence, Fluo-8 calcium dye | AID 463079, 2010 | inhibition, % at 5.6 µM | parental CHO-K1, ATP-induced calcium, Fluo-8 fluorescence | hit rate 0.63% among 330,000;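 active = inhibition above that plate's mean sample inhibition plus 3 SD, cut at about 26% in these data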;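 also: 0% = ATP-challenged DMSO wells and 100% = DMSO wells without ATP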
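material = parental CHO cells | also added = ATP as calcium-mobilizing challenge | dosing = single point at 5.6 µM | detection = intracellular calcium via Fluo-8 no-wash fluorescent dye | read-out = % inhibition | benchmarks = low control ATP plus DMSO, high control DMSO only | repeats = one well per compound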
OX1R antag-2 – OX1R (HCRTR1) antagonists, primary screen, fluorescence, CHO/OX1R cells, Fluo-8 calcium, orexin A | inhibition, % at 5 µM | Orexin/Hypocretin receptor type 1 (Homo sapiens), O43613 | hit rate 0.43% among 330,000 | Fluo-8 calcium fluorescence | AID 434989, 2010;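 active = inhibition above its plate's threshold, mean inhibition of all tested compounds on the plate plus 3 SD, cut at about 37% in these data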;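 also: 0% = orexin A challenge wells and 100% = SB-334867-A antagonist wells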
GPR7 antag – GPR7 receptor antagonists, primary screen, cell-based, fluorescence, single concentration. Neuropeptides B/W receptor type 1 (Homo sapiens), P48145. GPR7-expressing cells, fluorescence antagonist assay. inhibition, % at 4.4 µM. hit rate 1.1% among 290,000; in the data active = inhibition above about 16%, passing the limit was not always enough;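 also: cells stimulated with the agonist NPW; 0% = agonist with vehicle and 100% = vehicle without agonist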
Starred values were filed as active, the others as inactive; nt = no result given.

SMILES	OX1R antag-1	GalR3 antagonist	CHO parental Ca	OX1R antag-2	GPR7 antag
O=[N+]([O-])c1ccc(O)c([N+](=O)[O-])c1	69*	nt	-2	3	nt
NNc1n[nH]c(=S)n1N	61*	-3	5	5	-5
CN1CCN(c2cccc3c2C(=O)c2ccccc2C3=O)CC1	nt	-6	nt	nt	-10
O=C(c1ccccc1)N1Cc2cc(Br)ccc2-n2nncc2C1	nt	-4	nt	nt	nt
Oc1c(Br)c(Br)c(Br)c(Br)c1Br	37*	nt	-7	7	nt
O=C(O)C1(c2ccc(Cl)cc2)CCC1	8	-4	7	-4	-13
Cc1ccc(S(=O)(=O)NC(Cc2cnc[nH]2)C(=O)O)cc1 (stereo not given)	4	-6	-6	-9	-11
CCOC(=O)c1cc2c(cn1)[nH]c1ccccc12	64*	0	-4	8	-6
CN[C@@H](C)[C@@H](O)c1ccccc1	14	nt	1	4	-16
O=C(NC(=C(Cl)Cl)P(=O)(c1ccccc1)c1ccccc1)c1ccccc1	69*	-4	-18	-4	-9
CC1(C)C[C@H]2C=C(C=O)[C@]3(C=O)C[C@]3(C)[C@H]2C1	6	-5	69*	40*	4
CN1CC[C@@H]2CN[C@H](c3ccccc3)C[C@@H]21	nt	-7	nt	nt	nt
COC(=O)C1=C(c2cccc(OCc3ccccc3)c2)C[C@@H]2CC[C@H]1N2C(=O)NCc1ccc([N+](=O)[O-])cc1	12	-4	-19	7	nt
O=C1NC(=O)C(=Cc2ccc(-c3ccc(S(=O)(=O)N4CCOCC4)cc3)o2)C(=O)N1	31	-3	4	-8	-1
Cc1ccccc1-[n+]1c(-c2ccccc2)cc(-c2ccccc2)cc1-c1ccccc1	45	-9	54*	15	nt
CC(=O)C1(c2ccccc2)CCNCC1	10	-4	-11	-11	14*
CC1CN(c2ccc([N+](=O)[O-])c3cccnc23)CC(C)N1 (stereo not given)	79*	-4	5	-24	-2
CN1C[C@H](O)[C@H]2C[C@@H]1c1ccccc1O2	nt	-7	nt	nt	nt
O=P(OCCCl)(OCCCl)OCCCl	nt	1	nt	nt	nt
CC(C)C(=O)Nc1nnc(CCN(CCc2nnc(NC(=O)C(C)C)s2)[N+](=O)[O-])s1	6	-4	-12	-7	-13
[O-]c1ccccc1-[n+]1c(-c2ccccc2)cc(-c2ccccc2)cc1-c1ccccc1	16	-4	48*	45	nt
CCC(C)(C)n1nnnc1C(c1cccs1)N1CC=C(c2ccc(F)cc2)CC1 (stereo not given)	20	-12	46*	-2	-5
COC(=O)C1=C(c2ccc(OC(F)(F)F)cc2)C[C@@H]2CC[C@H]1N2C(=O)NCCCOC(C)C	2	-6	-22	9	nt
Cc1cc(N2CCNC[C@H]2C)ccc1N1CC[C@H](O)C1	nt	-7	nt	nt	nt
CC(=O)Nc1ccccc1C(=O)OCc1ccc(C(=O)c2ccccc2)cc1	20	-7	13	24	6
SMILES	OX1R antag-1	GalR3 antagonist	CHO parental Ca	OX1R antag-2	GPR7 antag
COc1cc2c(cc1OC)CN(c1ccc([N+](=O)[O-])c(C(F)(F)F)c1)CC2	48*	-2	30	-7	5
C[n+]1c2ccccc2nc2ccc(NCCO)cc21	86*	-9	-5	-17	1
C=CCNC(=S)Nc1ccc(OC(=O)Nc2ccc(Cl)c(Cl)c2)cc1	nt	-10	nt	nt	39*
CC1CCN(C(CC(=O)c2ccccc2)C(=O)c2ccccc2)CC1 (stereo not given)	nt	-4	nt	nt	nt
O=C1c2cccc3cccc(c23)C(=O)N1/N=C/c1c(O)n(-c2ccccc2)c(=O)[nH]c1=O	61*	-4	-7	-8	-15
CC(C)(O)C(=O)Nc1ccc([N+](=O)[O-])c(C(F)(F)F)c1	8	1	-2	4	nt
O=C1Nc2ccc(Br)cc2C(c2ccc(Cl)cc2)=NC1O (stereo not given)	nt	-10	nt	nt	-15
CCOC(=O)c1ccc(NC(=O)c2c(O)[nH]c(=O)[nH]c2=O)cc1	-7	-3	-8	-11	48*
CCOC(=O)c1ccccc1N	9	-5	-7	-9	nt
COc1ccc(OC)c(-n2c(O)c(/C=C3\C=Nc4ccccc43)c(=O)[nH]c2=O)c1	21	-7	8	6	31
Cc1nc2cc(C(F)(F)F)ccc2n1C1CCN(Cc2nnnn2Cc2ccc3c(c2)OCO3)CC1	2	-7	28	1	9
C[C@]12CCC3C(CC[C@H]4C[C@@H](O)CC[C@]34C)C1CC[C@@H]2OC(=O)[C@H](N)CCCCN (stereo not given in full)	3	-6	-12	11	nt
C1=NCCCN2CCCCC12 (stereo not given)	nt	-1	nt	nt	nt
O=C(O)c1cccc2nc3ccccc3nc12	48*	-2	-9	-3	1
CCCCn1c(=O)c(C(=O)Nc2ccccc2S(N)(=O)=O)c(O)c2ccccc21	35*	-6	-21	-11	-7
O=[N+]([O-])c1ccc(N2CCCC2)c2ncccc12	51	6	-15	4	-4
COC(=O)C1=C(c2ccc(C(C)=O)cc2)C[C@@H]2CC[C@H]1N2C(=O)NCCOc1ccccc1Cl	9	-2	-20	-37	nt
CN1CC[C@@]2(C)c3cc(O)ccc3N(C)C2O1 (stereo not given in full)	60*	nt	-2	3	nt
CCOc1ccc(NC(=O)c2c(O)[nH]c(=O)[nH]c2=O)cc1	25	-10	-1	-8	nt
COC(=O)c1ccccc1-n1c(C)nc2ccccc2c1=O	9	6	-16	-7	-9
COc1ccc(C(c2nnnn2C2CCCC2)N2CCC3(CC2)C(=O)NCN3c2ccccc2)cc1 (stereo not given)	nt	-7	nt	nt	nt
O=S(=O)(c1ccc(Cl)cc1)N1Cc2ccc(Br)cc2-n2nncc2C1	nt	-9	nt	nt	nt
CCNCCNc1ccc([N+](=O)[O-])c2cccnc12	42*	-2	-15	-16	-4
Cn1c(O)c(/C=C2/C=CC=N2)c(=O)[nH]c1=O	50*	3	-14	4	-11
Oc1ccccc1-[n+]1c(-c2ccccc2)cc(-c2ccccc2)cc1-c1ccccc1	9	-7	-8	-23	nt
O=C(C1CCCN(S(=O)(=O)c2cccc3nsnc23)C1)N1CCC2(CC1)OCCO2 (stereo not given)	41*	-3	-12	-14	1
Cc1ccc(C(=O)N[C@@H](C)CN2C3=NC[C@H](Cc4ccccc4)N3C[C@H]2Cc2ccc(O)cc2)cc1Br	16	nt	42*	47*	nt
